CAL PDZ FP-1 – inhibitors of human CAL PDZ peptide binding | Q9HD26 | purified CAL PDZ, TMR-peptide fluorescence polarization, 1 h | inhibition, % at 24.9 µM | actives 0.92% (n = 300,000);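 active = mean inhibition of at least 30% with at least half of replicates also reaching 30%; inconclusive = no clear call, values can overlap the other calls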;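 also: 0% = DMSO neutral control and 100% = excess unlabeled competitor peptide PRC23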
ERAP1 inh – inhibitors of human ERAP1 aminopeptidase | Q9NZ08 | recombinant ERAP1, Leu-AMC fluorescence, 60 min | inhibition, % at 10.7 µM | actives 0.15% (n = 340,000);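 active = mean replicate inhibition of at least 30%, or all replicates individually reaching that 30% level; inactive = mean below 30% and not every replicate reaching it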;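 also: 0% = neutral control wells and 100% = L-leucinethiol positive control wells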
Target sequence (Q9NZ08 whole entry, looked up): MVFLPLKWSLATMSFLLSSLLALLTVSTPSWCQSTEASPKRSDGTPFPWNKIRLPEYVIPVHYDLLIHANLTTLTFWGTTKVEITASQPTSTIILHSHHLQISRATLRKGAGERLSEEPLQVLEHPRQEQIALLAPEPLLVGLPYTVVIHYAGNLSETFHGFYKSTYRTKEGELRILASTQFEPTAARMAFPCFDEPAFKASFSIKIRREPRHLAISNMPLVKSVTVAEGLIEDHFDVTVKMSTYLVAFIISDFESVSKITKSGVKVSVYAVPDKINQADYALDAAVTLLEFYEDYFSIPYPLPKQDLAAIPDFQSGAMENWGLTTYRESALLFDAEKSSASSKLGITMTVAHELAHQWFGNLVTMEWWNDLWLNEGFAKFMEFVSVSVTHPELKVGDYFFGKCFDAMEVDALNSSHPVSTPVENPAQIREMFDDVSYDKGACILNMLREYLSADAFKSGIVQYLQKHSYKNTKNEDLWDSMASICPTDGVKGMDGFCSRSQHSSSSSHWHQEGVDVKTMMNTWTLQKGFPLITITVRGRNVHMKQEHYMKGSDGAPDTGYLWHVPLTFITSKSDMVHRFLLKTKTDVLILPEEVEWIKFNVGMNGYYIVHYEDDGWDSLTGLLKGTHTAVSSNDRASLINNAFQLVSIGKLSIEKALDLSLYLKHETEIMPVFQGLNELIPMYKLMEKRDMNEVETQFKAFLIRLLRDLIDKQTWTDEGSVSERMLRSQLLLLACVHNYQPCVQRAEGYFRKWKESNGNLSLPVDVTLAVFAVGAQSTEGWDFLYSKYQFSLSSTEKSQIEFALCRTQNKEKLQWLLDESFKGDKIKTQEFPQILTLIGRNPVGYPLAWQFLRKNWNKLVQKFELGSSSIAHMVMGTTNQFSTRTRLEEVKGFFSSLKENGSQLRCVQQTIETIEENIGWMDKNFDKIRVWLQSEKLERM
DENV2 CPE rescue – DENV2-induced cell death inhibition | DENV2-infected cells, cytopathic effect rescue, plate reader | CPE inhibition, % at 9.99 µM | actives 1.7% (n = 350,000) | AID 651640; in the data active = CPE inhibition above about 20%, passing the limit was not always enough; inconclusive = no clear call, values can overlap the other calls; tested in BHK-21 cells;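 also: 0% = median of neutral control wells and 100% = median of positive control wells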
SIRT5 inh – inhibitors of human sirtuin-5 desuccinylase; Purified SirT5, succinyl-peptide AMC, trypsin-coupled fluorescence; inhibition, % at 15 µM; actives 1.1% (n = 330,000); AID 652115; in the data active = inhibition above about 15%; inconclusive = no clear call, values can overlap the other calls
S100A4 inh HTS – blocks human S100A4 binding to myosin IIA peptide; P26447; S100A4/TAMRA-MyoIIA peptide fluorescence polarization; inhibition, % at 10.7 µM; actives 0.14% (n = 360,000);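 active = mean inhibition of at least 70% across replicates, with every replicate also reaching that level; inconclusive = mean inhibition reaches 70% but some replicates fall short; inactive = mean inhibition below 70%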
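assay system = human S100A4 monomer with TAMRA-labelled myosin IIA peptide | also added = labelled myosin peptide probe, 5 nM | incubation = 5 min between mix addition and reading | control set = DMSO and TFP controls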
CAL PDZ FP-2 – inhibitors of human CAL PDZ peptide binding. Q9HD26. purified CAL PDZ, TMR-peptide fluorescence polarization, 1 h. inhibition, % at 20 µM. actives 0.02% (n = 330,000);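 active = highest replicate inhibition of at least 40%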;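 also: plate controls were DMSO neutral control wells for no effect and unlabeled competitor peptide control wells for full effect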
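material = purified tagged CAL PDZ domain construct (CerCALP) | buffer or medium = sodium phosphate/NaCl buffer pH 7.4 with TCEP, IgG, Thesit | reagent = TMR-labelled reporter peptide T*-PRC34 bound in PDZ groove | incubation = 1 h room-temperature incubation prior to read | measured by = fluorescence polarization (mP) | evaluation = percent inhibition from loss of millipolarization | control set = unlabelled peptide and DMSO controls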
Active calls of the source: *; ! = not confirmed by another sample. An excerpt weighted towards active compounds, which were near 2.9% of everything screened.

CCCC#Cc1cnc2c(c1)C(=O)N([C@H](C)CO)C[C@H](C)[C@H](CN(C)C(=O)C1CCC1)O2 was read as ERAP1 inh 0.0, DENV2 CPE rescue 23.0*, SIRT5 inh -2.8 and S100A4 inh HTS -2.8.
For COc1ccccc1CN1CC(C(=O)N(C)CCCn2nc(C)cc2C)CCC1=O (centres undefined) the results were ERAP1 inh -0.9, DENV2 CPE rescue 51.5*, SIRT5 inh -1.2, S100A4 inh HTS -1.5 and CAL PDZ FP-2 -0.8.
S=C1N(c2ccccc2)C(c2ccc(Cl)cc2)N2CCCN12 (centres undefined) was read as CAL PDZ FP-2 -0.2.
`COC(=O)CSc1cnc2ccccc2n1` gave CAL PDZ FP-1 -1.9 and CAL PDZ FP-2 0.4.
Screening COc1ccc(NC(=O)Nc2ccc3c(c2)C(=O)N([C@H](C)CO)C[C@H](C)[C@@H](CN(C)C(=O)NC2CCCCC2)O3)cc1 returned CAL PDZ FP-1 6.2, ERAP1 inh 0.1, DENV2 CPE rescue 39.2*!, SIRT5 inh -2.8, S100A4 inh HTS -2.5 and CAL PDZ FP-2 -0.1.
Screening O=C(C[C@H]1C=C[C@@H](NS(=O)(=O)c2ccccc2)[C@@H](CO)O1)N1CCc2ccccc2C1 returned ERAP1 inh 0.9, DENV2 CPE rescue -0.8, SIRT5 inh 0.2 and S100A4 inh HTS 8.3.
For COCC#Cc1cnc2c(c1)C(=O)N([C@H](C)CO)C[C@H](C)[C@H](CN(C)C(=O)C1CCC1)O2 the results were ERAP1 inh 2.9, DENV2 CPE rescue 17.2, SIRT5 inh 5.8 and S100A4 inh HTS 133.2*.
For CO[C@@H](CN(C)C(=O)c1cnccn1)[C@H](C)CN([C@H](C)CO)S(=O)(=O)c1ccc(F)cc1 the results were ERAP1 inh 0.4, DENV2 CPE rescue 1.6, SIRT5 inh -3.1 and S100A4 inh HTS 25.2.
Cc1ccc(S(=O)(=O)N[C@@H]2CC[C@@H](CC(=O)N3CCN(c4ccccc4)CC3)O[C@@H]2CO)cc1 was read as ERAP1 inh 0.1, DENV2 CPE rescue -5.0, SIRT5 inh 23.9* and S100A4 inh HTS 5.9.
Screening CCN1CCN(C(=O)C2CC(=O)N(c3ccc(Cl)cc3)C2)CC1 (centres undefined) returned CAL PDZ FP-1 1.9, ERAP1 inh -4.2, DENV2 CPE rescue 61.1*, SIRT5 inh -3.3, S100A4 inh HTS -0.7 and CAL PDZ FP-2 -2.1.
For CO[C@@H]1CN(C)C(=O)c2cc(NC(C)=O)ccc2OC[C@@H](C)N(CCC(F)(F)F)C[C@H]1C the results were ERAP1 inh -2.2, DENV2 CPE rescue -2.6, SIRT5 inh 10.4 and S100A4 inh HTS -2.3.
C[C@H]1CN([C@@H](C)CO)C(=O)c2cc(-c3ccccc3F)cnc2O[C@H]1CN(C)C(=O)c1cnccn1 was read as ERAP1 inh -2.7, DENV2 CPE rescue 2.9, SIRT5 inh -14.9 and S100A4 inh HTS 5.4.
For O=C(Cn1cnc2ccccc2c1=O)Nc1ccc(S(=O)(=O)N2CCOCC2)cc1 the results were CAL PDZ FP-1 -6.3, ERAP1 inh -3.3, DENV2 CPE rescue 5.5, SIRT5 inh -0.8, S100A4 inh HTS 4.1 and CAL PDZ FP-2 -0.1.
`Cc1ccc(N(C)C)cc1` gave ERAP1 inh 0.3, DENV2 CPE rescue 22.4* and S100A4 inh HTS 4.7.
`CCCC(=O)N1CC2(CCN(C(=O)Nc3cccc(F)c3)CC2)c2c(n(C)c3cc(OC)ccc23)[C@@H]1CO` gave DENV2 CPE rescue 12.5.
Screening CN1CCN(S(=O)(=O)c2ccc(NC(=O)Cc3ccc([N+](=O)[O-])cc3)cc2)CC1 returned CAL PDZ FP-1 -2.4, ERAP1 inh 2.6, DENV2 CPE rescue 1.3, SIRT5 inh -0.3, S100A4 inh HTS -2.8 and CAL PDZ FP-2 -2.0.
For O=C(N[C@@H]1CC[C@H](CCNS(=O)(=O)c2ccccc2)O[C@@H]1CO)c1cccc(F)c1 the results were ERAP1 inh -0.8, DENV2 CPE rescue -2.8, SIRT5 inh 11.6 and S100A4 inh HTS 9.3.
`COc1ccccc1-c1ccc2c(c1)O[C@H](CN(C)S(=O)(=O)c1ccc(F)cc1)[C@H](C)CN([C@H](C)CO)S2(=O)=O` gave ERAP1 inh -1.5, DENV2 CPE rescue 6.9, SIRT5 inh 26.0* and S100A4 inh HTS -4.4.
For C=CCN(c1ccccc1)S(=O)(=O)c1cccc(C(=O)Nc2ccncc2)c1 the results were CAL PDZ FP-1 -5.3, ERAP1 inh 0.3, DENV2 CPE rescue -3.1, SIRT5 inh 18.7*, S100A4 inh HTS 3.6 and CAL PDZ FP-2 -3.5.
Screening C[C@H](CO)N1C[C@H](C)[C@H](CN(C)S(=O)(=O)c2ccc(F)cc2)Oc2cc(C#Cc3ccc(F)cc3)ccc2S1(=O)=O returned ERAP1 inh -0.9, DENV2 CPE rescue -1.5, SIRT5 inh 27.4* and S100A4 inh HTS 3.5.
Screening COC(=O)c1c(SCC(=O)NC2CCCCC2)[nH]c2ccccc2c1=O returned CAL PDZ FP-1 31.4*, ERAP1 inh -0.6, DENV2 CPE rescue -1.6, SIRT5 inh 3.9, S100A4 inh HTS -65.2 and CAL PDZ FP-2 -2.1.
Screening COc1ccccc1-c1ccc2c(c1)O[C@@H](CN(C)CC1CCOCC1)[C@H](C)CN([C@H](C)CO)S2(=O)=O returned ERAP1 inh 3.9, DENV2 CPE rescue -1.1, SIRT5 inh 16.1* and S100A4 inh HTS -38.3.
`Cc1ccc(S(=O)(=O)N2C[C@H]3n4c(=O)ccc(=O)n4C[C@H](OC(=O)NCc4ccco4)[C@@]3(O)C2)cc1` gave ERAP1 inh 7.5, DENV2 CPE rescue -5.2, SIRT5 inh 32.8* and S100A4 inh HTS 9.3.
Screening COc1ccc(NC(=O)Cn2nnc(C(=O)Nc3ccc(F)c(Cl)c3)c2N)cc1 returned CAL PDZ FP-1 0.8, ERAP1 inh 2.5, DENV2 CPE rescue -8.5, SIRT5 inh 15.5*, S100A4 inh HTS -2.2 and CAL PDZ FP-2 -1.8.
Cc1noc(C)c1S(=O)(=O)Nc1ccc2c(c1)C(=O)N([C@@H](C)CO)C[C@@H](C)[C@H](CN(C)C(=O)C1CCCCC1)OCCCC[C@H](C)O2 was read as ERAP1 inh -4.2, DENV2 CPE rescue -1.8, SIRT5 inh 6.8 and S100A4 inh HTS -14.5.
Screening C[C@@H]1CCCCO[C@H](CN(C)C)[C@H](C)CN([C@H](C)CO)C(=O)c2cc(NC(=O)Nc3cccc4ccccc34)ccc2O1 returned ERAP1 inh -2.5, DENV2 CPE rescue 74.0*, SIRT5 inh -2.1 and S100A4 inh HTS -3.2.
